Results taken from ChEMBL document CHEMBL1687852, “Steroids with aromatic A-rings from the Hainan soft coral Dendronephthya studeri Ridley” (J Nat Prod, 2011).
Calls of active or inactive are those of the source. The calls are words filed in the database; no cut-off is given here.

What was measured:
Assay type in all cases: functional, cell-based
Bel-7402 [1] = assay: Cytotoxicity against human Bel7402 at 20 ug/ml by MTT assay
Method in brief: (§1)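 Growth of the tumour cell lines was tested with compound at concentrations up to 20 μg/mL. The lines were human lung adenocarcinoma A549, BEL-7402, human promyelocytic leukaemia HL-60 and murine lymphocytic leukaemia P388.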

HL-60 = assay: Cytotoxicity against human HL60 at 20 ug/ml by MTT assay; method in brief: as §1
A549 = assay: Cytotoxicity against human A549 at 20 ug/ml by SRB assay; method in brief: as §1
P388 = assay: Cytotoxicity against mouse P388 at 20 ug/ml by MTT assay; method in brief: as §1
Bel-7402 [2] = assay: Cytotoxicity against human Bel7402 by MTT assay

| SMILES | Activity (Bel-7402 [1]) | Activity (HL-60) | Activity (A549) | Activity (P388) | Activity (Bel-7402 [2]) |
| --- | --- | --- | --- | --- | --- |
| CC(C)[C@H](C)/C=C/[C@@H](C)[C@H]1CC[C@H]2[C@@H]3CCc4cc(O)ccc4[C@H]3CC[C@]12C | inactive | inactive | inactive | inactive | – |
| CC1CC1/C=C/[C@@H](C)[C@H]1CC[C@H]2[C@@H]3CCc4cc(O)ccc4[C@H]3CC[C@]12C (stereo partly specified) | inactive | inactive | inactive | inactive | – |
| CC(C)C/C=C/[C@@H](C)[C@H]1CC[C@H]2[C@@H]3CCC4=CC(=O)C=C[C@]4(C)[C@H]3CC[C@]12C | inactive | inactive | inactive | inactive | – |
| CC(C)[C@@H](C)/C=C/[C@@H](C)[C@H]1CC[C@H]2[C@@H]3CCc4cc(O)ccc4[C@H]3CC[C@]12C | inactive | inactive | inactive | inactive | – |
| CC(C)CCC[C@@H](C)[C@H]1CC[C@H]2[C@@H]3CCc4cc(O)ccc4[C@H]3CC[C@]12C | inactive | inactive | inactive | inactive | – |
| COC(=O)[C@H](CCCC(C)C)[C@H]1CC[C@H]2[C@@H]3CC[C@H]4CC(=O)C=C[C@]4(C)[C@H]3CC[C@]12C | – | – | – | – | Active |
| C=C(CC[C@@H](C)[C@H]1CC[C@H]2[C@@H]3CCC4=CC(=O)C=C[C@]4(C)[C@H]3CC[C@]12C)C(C)C | inactive | inactive | inactive | inactive | – |
| CC(C)/C=C/[C@@H](C)[C@H]1CC[C@H]2[C@@H]3CCc4cc(O)ccc4[C@H]3CC[C@]12C | inactive | inactive | inactive | inactive | – |
| CC(C)/C=C/[C@@H](C)[C@H]1CC[C@H]2[C@@H]3CCC4=CC(=O)C=C[C@]4(C)[C@H]3CC[C@]12C | inactive | inactive | inactive | inactive | – |
| C=C(CC[C@@H](C)[C@H]1CC[C@H]2[C@@H]3CCc4cc(O)ccc4[C@H]3CC[C@]12C)C(C)C | inactive | inactive | inactive | inactive | – |
| CC(C)C/C=C/[C@@H](C)[C@H]1CC[C@H]2[C@@H]3CCc4cc(O)ccc4[C@H]3CC[C@]12C | inactive | inactive | inactive | inactive | – |
